Data as given in paper PMC8958324 (iScience, 2022).

Assays:
S144-Alexa488 Rho F212A = S144-Alexa488 Rho F212A (Bos taurus, UniProt P02699, F212A/S144F); experiment: Alexa488-based FRET assay, 11CR entry kinetics; format: binding, bovine; settings: F212A vs wt; Eyring plot
Procedure, shortened: (§1)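 Bovine opsin bearing S144azF is expressed in HEK293F cells with 1 mm azF for 96 h and regenerated with 11CR. It is purified by 1D4 immunopurification in DDM and labelled on resin with 50 μm Alexa488-DIBO for 18 h at 25°C. Labelled receptor (5–50 nm) sits in 1% POPC/1% CHAPS bicelles, pH 6.0, with 0.5–30 μm 11CR. Fluorescence (ex 488, em 520 nm) decay gives kobs; kon = kobs/[retinal], measured across temperatures for Eyring plots; mean ± STD.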

Rho A269W = Rho A269W (Bos taurus, UniProt P02699, A269W); experiment: regeneration with 11CR; format: binding, bovine; settings: expressed at very low level
Rho T94I [1] = target: T1, Rho T94I (Bos taurus, UniProt P02699, T94I); experiment: Trp-based FRET assay, 11CR entry kinetics; format: binding, bovine
Procedure, shortened: (§2)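 Mutant bovine opsin is expressed in HEK293F cells, regenerated with 5 μm 11CR overnight at 4°C, then 1D4-immunopurified in DDM and C9-peptide eluted. Receptor at 0.25–0.30 μm is diluted into 1% POPC/1% CHAPS bicelles, pH 6.0, stirred in a temperature-controlled cuvette, with 11CR at 0.5–30 μm final. Trp quenching (ex 295, em 330 nm) is fitted pseudo-first-order; k2 = kobs/[retinal]. Data are mean ± STD of ≥3 trials.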

opsin = settings: 11CR binding with opsin; ref Tian et al., 2017a; cited from earlier work
Rho A269Y = Rho A269Y (Bos taurus, UniProt P02699, A269Y); experiment: regeneration with 11CR; format: binding, bovine; settings: 11CR 15 μM, over 48 h
Rho F212W = Rho F212W (Bos taurus, UniProt P02699, F212W); experiment: Trp-based FRET assay, 11CR entry kinetics; format: binding, bovine
Procedure, shortened: as §2

S144-Alexa488 Rho F208W = S144-Alexa488 Rho F208W (Bos taurus, UniProt P02699, F208W/S144F); experiment: Alexa488-based FRET assay, 11CR entry kinetics; format: binding, bovine; settings: F208W vs wt; Eyring plot
Procedure, shortened: as §1

Rho I189P [2] = target: T2, Rho I189P (Bos taurus, UniProt P02699, I189P); experiment: Trp-based FRET assay, 11CR entry kinetics; format: binding, bovine; settings: I189P vs I189, TM5 single vs TM5/I189P double mutants, kon Trp
Procedure, shortened: as §2

Rho I189P [3] = target: T2, Rho I189P; experiment: Trp-based FRET assay, ATR release kinetics; format: binding, bovine; settings: I189P vs I189, TM5 single vs TM5/I189P double mutants, koff Trp
Procedure, shortened: (§3)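 ATR release runs on HEK293F-expressed, 1D4-immunopurified mutant bovine rhodopsin at 0.25–0.30 μm in 1% POPC/1% CHAPS bicelles, pH 6.0. Release is followed as recovery of Trp fluorescence (ex 295, em 330 nm), the inverse of retinal-induced quenching, integrated for 2 s every 30 s. Traces are fitted to a single exponential to give koff, reported as mean ± STD of ≥3 trials.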

Rho A269F = Rho A269F (Bos taurus, UniProt P02699, A269F); experiment: Trp-based FRET assay, ATR release kinetics; format: binding, bovine
Procedure, shortened: as §3

Rho T94I [4] = target: T1, Rho T94I; experiment: Trp-based FRET assay, ATR release kinetics; format: binding, bovine
Procedure, shortened: as §3

Rho F212A = Rho F212A (Bos taurus, UniProt P02699, F212A); experiment: Trp-based FRET assay, ATR release kinetics; format: binding, bovine
Procedure, shortened: as §3

CC1=C(/C=C/C(C)=C/C=C/C(C)=C/C=O)C(C)(C)CCC1 [11CR, 11-cis-retinal]
reduction of activation enthalpy (Δ‡H) of 11CR entry (S144-Alexa488 Rho F212A): 3.7 ± 1.6 kcal/mol
regeneration with 11CR (Rho A269W): failed to regenerate
11CR entry kinetics (relative to wt) (Rho T94I [1]): 0.80 ± 0.04
activation barrier Δ‡Gon (opsin): 13.5 kcal/mol
regeneration with 11CR (Rho A269Y): could not be regenerated
11CR entry kinetics normalized to the wt Rho (Rho F212W): 0.043 ± 0.022
increase of activation enthalpy (Δ‡H) of 11CR entry (S144-Alexa488 Rho F208W): 4.8 ± 3.1 kcal/mol
reduction of activation free energy Δ‡Gon by I189P (Rho I189P [2]): 1.6 ± 0.3 kcal/mol

CC1=C(/C=C/C(C)=C/C=C/C(C)=C/C=O)C(C)(C)CCC1 [ATR, all-trans-retinal]
reduction of activation free energy Δ‡Goff by I189P (Rho I189P [3]): 1.6 ± 0.8 kcal/mol
ATR exit kinetics normalized to the wt Rho (Rho A269F): 0.91 ± 0.07
ATR release kinetics (relative to wt) (Rho T94I [4]): 0.17 ± 0.02
ATR exit kinetics normalized to the wt Rho (Rho F212A): 2.82 ± 1.0
